Series [1] relates to Human immunodeficiency virus 1. Put plainly: Antiviral activity against HIV1 with RT K103N mutation. Format: functional, organism-based. The gist of the method:
(§1)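 Cytoprotection assay in CEM-SS cells infected with HIV-1 strains engineered to carry the NNRTI-resistance RT mutation (K103N or Y181C). Activity is expressed as the EC50 for protection of the cells from virus-induced cytopathic effect.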

The nature of series [2]: Cytotoxicity against human CEM-SS cells by MTT assay. Format: cell-based.
For series [3], the target named is Human immunodeficiency virus type 1 reverse transcriptase (Human immunodeficiency virus 1, UniProt Q72547). In words: Inhibition of HIV1 reverse transcriptase.
Series [4] relates to Human immunodeficiency virus 1. Put plainly: Antiviral activity against HIV1 RF in human CEM-SS cells by XTT assay. The series is classed as functional, organism-based. To be noted: for pEC50: Human immunodeficiency virus 1, RF.
Series [5] deals with Human immunodeficiency virus 1. In words: Antiviral activity against HIV1 with RT Y181C mutation. Format: functional, organism-based. The gist of the method: as §1
A short description of series [6]: Cytotoxicity against human MT4 cells by MTT assay. The series is classed as cell-based.
Series [7] concerns Human immunodeficiency virus 1. Put plainly: Antiviral activity against HIV1 3B in human MT4 cells by MTT assay. To be noted: for pEC50: Human immunodeficiency virus 1, 3B.
Series [8] deals with Human immunodeficiency virus 2. Put plainly: Antiviral activity against HIV2 ROD in human MT4 cells by MTT assay. To be noted: for pEC50: Human immunodeficiency virus 2, ROD.
Series [9] can be described thus: Metabolic stability in rat plasma. Format: ADME, cell-free. The gist of the method: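 Compounds were incubated in reconstituted rat plasma (two lots, checked with a control compound), with 1,1-diphenylethylene as internal standard. Aliquot supernatants were analysed by HPLC with UV detection. Half-lives came from regression fits of concentration versus time and were averaged over at least two replicates.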

Molecules are shown by their SMILES. pEC50, pIC50: −log10 of the molar value. Calls of active or inactive are those of the source. The rule behind the calls is not given here.

As to `COc1c(C)cc(/C(=C\CCc2nnc(C)o2)c2ccc3oncc3c2)cc1C(=O)SC`, the pEC50 was under 4.30 in series [1], 5.59 in series [4] and under 4.00 in series [5]. In series [2], this compound had a cytotoxic concentration (CC50) of 38 µM. The compound also showed a negative-log IC50 (pIC50) in series [3] of 5.11.
`COc1c(C)cc(/C(=C/CCc2nnc(C)o2)c2ccc(C#N)cc2)cc1C(=O)SC`: the cytotoxic concentration (CC50) in [6] was 3.2 µM; in series [2] it was 1.2 µM. The result in [7], in series [8] and in [4] was inactive. This compound gave a pIC50 in series [3] of 4.32.
Consider `COC(=O)CCCC=C(c1cc(Cl)c(OC)c(C(=O)OC)c1)c1cc(Cl)c(OC)c(C(=O)OC)c1`, for which the 50% cytotoxic concentration (CC50) in series [6] came out at 160 µM; in [2], 32 µM. Also, the pEC50 in series [8] is 4.60; in [4], 8.00. This compound had a half-life in series [9] of 5.8 min.
As for `COc1c(C)cc(/C(=C/CCCc2nnc(C)o2)c2cc(C)c3onc(OC)c3c2)cc1C(=O)SC`, the negative logarithm of the EC50 (pEC50) in series [1] was under 4.30; in series [5], under 4.00. Further, the CC50 in series [6] came out at 1.1 µM; in [2], 0.78 µM. For the same compound, the result in series [7], in [8] and in [4] was inactive. The negative-log IC50 (pIC50) in series [3] is 5.28.
Consider `COc1c(C)cc(/C(=C/CCc2nnc(C)o2)c2cc(C)c3onc(OC)c3c2)cc1C(=O)SC`, for which the CC50 in series [6] was found to be 1.6 µM; in series [2] it was 1.2 µM. Besides, the result in [7], in series [8] and in series [4] was inactive. The compound further showed a pIC50 in series [3] of 4.48.
In the case of `COc1c(C)cc(/C(=C\CCCc2nnc(C)o2)c2cc(C)c3on(C)c(=O)c3c2)cc1C(=O)SC`, the CC50 in series [6] was found to be 9.9 µM; in series [2], 6 µM. The negative logarithm of the EC50 (pEC50) in series [7] is 6.12; in [4] it was 6.01. In series [3], this compound showed a pIC50 of under 4.00. In series [8], the outcome was inactive.
In series [6], `Cc1ccnc2c1NC(=O)c1cccnc1N2C1CC1` [NEVIRAPINE] displayed a CC50 of 15 µM. Moreover, the result in series [8] was inactive. The same compound had a negative logarithm of the EC50 (pEC50) in [4] of 7.82.
As to `COc1c(C)cc(/C(=C\CCc2nnc(C)o2)c2ccc(C#N)cc2)cc1C(=O)SC`, the pEC50 was under 4.30 in series [1], 5.49 in series [7], 5.68 in series [4] and under 4.00 in series [5]. Further, the figures for the CC50 in series [6] and in series [2] were 45 µM and 5.5 µM, respectively. Besides, the pIC50 in [3] is 5.20. In addition, in series [8], the result was inactive.
Turning to `COc1c(C)cc(/C(=C/CCc2nnc(C)o2)c2cc(C)c3oc(=O)n(C)c3c2)cc1C(=O)SC`, the CC50 amounted to 14 µM in [6] and 6.6 µM in [2]. The outcome in [7] and in series [4] was inactive. In series [3], this compound showed a negative logarithm of the IC50 (pIC50) of 4.05. This compound also had a negative logarithm of the EC50 (pEC50) in series [8] of 5.23.
As to `COC(=O)c1cc(C(=CCCc2nnc(C)o2)c2cc(C)c(OC)c(C(=O)SC)c2)cc(C)c1OC`, the values for the CC50 in series [6] and in [2] were 3.9 µM and 13 µM, respectively. For the same compound, the outcome in series [7], in [8] and in [4] was inactive. The compound further showed a pIC50 in series [3] of 4.49. Moreover, in series [9], the half-life was found to be 78 min.
Turning to `COc1c(C)cc(C(=CCCc2nnc(C)o2)c2cc(C)c(OC)c(C(=O)SC)c2)cc1C(=O)SC`, the values for the CC50 in [6] and in series [2] were 5.9 µM and 8.1 µM, respectively. Also, the result in [7], in series [8] and in [4] was inactive. The compound also gave a pIC50 in [3] of under 4.00.
As to `COc1c(C)cc(/C(=C\CCc2nnc(C)o2)c2cccc(C#N)c2)cc1C(=O)SC`, the half-maximal cytotoxic concentration (CC50) in [6] was found to be 8.4 µM; in series [2] it was 2.7 µM. Also, in series [7], the pEC50 is 5.85. For the same compound, the pIC50 in series [3] is 5.03. Besides, the outcome in [8] and in [4] was inactive. This compound also returned a half-life in series [9] of 221 min.
On to `COC(=O)c1cc(/C(=C\CCc2nnc(C)o2)c2ccc(C#N)cc2)cc(C)c1OC`, for which the half-maximal cytotoxic concentration (CC50) in series [6] was 16 µM; in [2], 28 µM. The pEC50 was 5.70 in series [7] and 5.52 in series [4]. The same compound had a pIC50 in series [3] of 4.62. The result in [8] was inactive. This compound had a half-life in series [9] of 45 min.
`COC(=O)CCC/C=C(\c1cc(C)c(OC)c(C(=O)OC)c1)c1cc(C)c2onc(OC)c2c1` showed a pIC50 in [3] of 6.04.
For the compound `COC(=O)c1cc(C(=CCCc2nnc(C)o2)c2cc(C)c(OC)c(C(=O)OC)c2)cc(C)c1OC`, the half-maximal cytotoxic concentration (CC50) was determined as 37 µM in series [6] and 40 µM in [2]. This compound also had a pIC50 in [3] of 4.15. Also, in [8], the outcome was inactive. In series [9], this compound returned a half-life of 3.3 min.
On to `COC(=O)c1cc(C(=CCCc2nnn(C)n2)c2cc(C)c(OC)c(C(=O)SC)c2)cc(C)c1OC`, for which the CC50 in [6] was 1.4 µM; in [2], 1.6 µM. Also, the outcome in [7], in [8] and in [4] was inactive. In addition, the pIC50 in [3] was 4.02.
With `COc1c(C)cc(/C(=C/CCCc2nnc(C)o2)c2cccc(C#N)c2)cc1C(=O)SC`, the half-maximal cytotoxic concentration (CC50) came to 8.2 µM in series [6] and 7.2 µM in series [2]. Also, the outcome in series [7], in series [8] and in series [4] was inactive. Also, in series [3], the negative-log IC50 (pIC50) was 5.11.
Consider `COc1c(C)cc(C(=CCCc2nnn(C)n2)c2cc(C)c(OC)c(C(=O)SC)c2)cc1C(=O)SC`, for which the cytotoxic concentration (CC50) stood at 7 µM in [6] and 33 µM in [2]. Further, the result in [7] and in [8] was inactive. The same compound showed a negative logarithm of the IC50 (pIC50) in [3] of 4.17.
On to `COC(=O)CCCC=C(c1cc(Br)c(OC)c(C(=O)OC)c1)c1cc(Br)c(OC)c(C(=O)OC)c1`, for which the cytotoxic concentration (CC50) is 91 µM in series [6] and 13 µM in [2]. Further, the result in series [8] was inactive. In series [9], this compound showed a half-life of 6.2 min.
Turning to `COC(=O)c1cc(/C(=C\CCc2nnn(C)n2)c2cccc(C#N)c2)cc(C)c1OC`, the figures for the CC50 in series [6] and in series [2] were 34 µM and 7.4 µM, respectively. In addition, the pEC50 in [7] was 5.82; in series [4], 5.62. Besides, in series [3], the pIC50 was 5.11. Also, the outcome in series [8] was inactive. The compound further displayed a half-life in [9] of 42 min.
Turning to `COc1c(C)cc(/C(=C/CCCc2nnc(C)o2)c2cc(C)c3on(C)c(=O)c3c2)cc1C(=O)SC`, the figures for the 50% cytotoxic concentration (CC50) in series [6] and in series [2] were 25 µM and 12 µM, respectively. The result in [7], in series [8] and in [4] was inactive. In [3], this compound gave a pIC50 of under 4.00.
In the case of `COc1c(C)cc(/C(=C/CCc2nnc(C)o2)c2cccc(C#N)c2)cc1C(=O)SC`, the CC50 was 3.8 µM in series [6] and 1.3 µM in series [2]. In addition, the outcome in series [7], in series [8] and in [4] was inactive. The compound further showed a negative-log IC50 (pIC50) in [3] of 4.26.
Consider `COC(=O)c1cc(C(=CCCc2nnn(C)n2)c2cc(C)c(OC)c(C(=O)OC)c2)cc(C)c1OC`, for which the CC50 in series [6] is 5 µM; in series [2], 9.6 µM. Also, the outcome in series [7], in series [8] and in series [4] was inactive. The negative logarithm of the IC50 (pIC50) in [3] is 4.28. In [9], this compound returned a half-life of 24 min.
As to `COc1c(C)cc(/C(=C/CCc2nnc(C)o2)c2cc(C)c3on(C)c(=O)c3c2)cc1C(=O)SC`, the 50% cytotoxic concentration (CC50) in [6] was 37 µM; in series [2], 17 µM. The outcome in [7], in series [8] and in [4] was inactive. This compound showed a pIC50 in series [3] of under 4.00.
As to `COc1c(C)cc(/C(=C\CCc2nnc(C)o2)c2cc(C)c3on(C)c(=O)c3c2)cc1C(=O)SC`, the negative logarithm of the EC50 (pEC50) is under 4.30 in [1], 5.43 in series [7], 5.19 in [4] and under 4.00 in series [5]. Further, the half-maximal cytotoxic concentration (CC50) in series [6] turned out to be 19 µM; in series [2] it was 18 µM. In [3], this compound showed a negative logarithm of the IC50 (pIC50) of 5.04. In addition, in series [8], the result was inactive.
For the compound `O=C1Nc2ccc(Cl)cc2C(C#CC2CC2)(C(F)(F)F)O1` (single isomer, unassigned) [EFAVIRENZ], the half-maximal cytotoxic concentration (CC50) in series [6] worked out at 6 µM. Further, the result in series [8] was inactive.
Take `COC(=O)CCC/C=C(\c1cc(C)c(OC)c(C(=O)OC)c1)c1cc(C)c2oc(=O)n(C)c2c1`: the outcome in series [8] was inactive.
For the compound `COC(=O)c1cc(/C(=C/CCc2nnc(C)o2)c2cc(C)c3oc(=O)n(C)c3c2)cc(C)c1OC`, the negative logarithm of the EC50 (pEC50) in series [1] was under 4.30; in [7], 6.36; in series [4] it was 6.37; in series [5], under 4.00. Further, the CC50 is 13 µM in series [6] and 3.2 µM in series [2]. The compound also had a pIC50 in [3] of 6.00. For the same compound, the result in series [8] was inactive.
Regarding `COc1c(C)cc(/C(=C/CCCc2nnc(C)o2)c2cc(C)c3oc(=O)n(C)c3c2)cc1C(=O)SC`, the CC50 amounted to 7.7 µM in [6] and 5.5 µM in series [2]. The result in series [7], in [8] and in series [4] was inactive. This compound showed a pIC50 in series [3] of 4.44.

The values above are taken from ChEMBL document CHEMBL1148795 (J Med Chem, 2007).
